FLuc inhib CS: counter-screen for luciferase assay inhibitors: firefly luciferase inhibition. ATPLite firefly luciferase biochemical luminescence, 10 min. inhibition, % at 10 µM. 1.5% of 200,000 active;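 active means inhibition above about 50% when tested at 10 µM, limit read from the data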
Target sequence (P08659 whole entry, looked up): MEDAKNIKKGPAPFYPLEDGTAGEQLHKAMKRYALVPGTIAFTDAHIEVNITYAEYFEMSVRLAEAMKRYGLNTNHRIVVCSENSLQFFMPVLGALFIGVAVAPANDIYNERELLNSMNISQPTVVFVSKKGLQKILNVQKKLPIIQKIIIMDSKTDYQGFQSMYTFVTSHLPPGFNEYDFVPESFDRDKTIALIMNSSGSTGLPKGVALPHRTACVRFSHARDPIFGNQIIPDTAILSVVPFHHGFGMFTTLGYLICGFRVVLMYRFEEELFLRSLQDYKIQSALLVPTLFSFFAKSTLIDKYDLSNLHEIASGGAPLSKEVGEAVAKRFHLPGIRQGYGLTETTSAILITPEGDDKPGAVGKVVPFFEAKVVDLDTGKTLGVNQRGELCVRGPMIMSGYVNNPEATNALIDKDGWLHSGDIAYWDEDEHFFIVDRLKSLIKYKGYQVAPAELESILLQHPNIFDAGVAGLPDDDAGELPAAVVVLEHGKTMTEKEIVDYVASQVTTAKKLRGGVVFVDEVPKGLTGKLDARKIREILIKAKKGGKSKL
TRAIL sens C8: caspase-8 TRAIL sensitization; 1% of 360,000 active; NB7+C8 cells + TRAIL, ATPlite viability luminescence; inhibition (viability loss, TRAIL sensitization), % at 10 µM; AID 624354;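 active means compounds causing at least 50% loss of cell viability in the single-dose screen, relative to plate controls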
FLuc act counter: affects firefly luciferase, flagging false hits in luciferase stimulation screens; P08659; ATPlite luciferase biochemical, luminescence, 10 min; 0 = ATP-free wells, 1 = DMSO control; activation factor at 10 µM; 200,000 tested, under 10 active; AID 1027;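 active means luciferase activation factor, scaled between plate controls, of at least 2 with compound at 10 µM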
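test system = cell-free luciferase reagent | medium = PBS as buffer for the ATP substrate | dosing = test compounds dosed from 2 mM stocks in 100% DMSO | incubation = 10 min at ambient temperature | detection = luminescence measurement of luciferase light output | benchmarks = low control with PBS replacing ATP, high control enzyme plus ATP without compound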
PPC-1+TRAIL kill: PPC-1 cancer cell killing with TRAIL present | PPC-1 cells + TRAIL, ATPLite viability luminescence | cell killing (% activity), % at 4 µM or 5 µM | 0.41% of 220,000 active | AID 1443;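 active means cell killing above 50% in the first pass at 4 µM, then a duplicate retest at 5 µM averaging 50% or more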;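 further: plate controls were cells with TRAIL plus DMSO for no effect and medium-only wells lacking cells for full effect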
Platelet DG rel: modulates dense granule release in human platelets; human platelet-rich plasma, SFLLRN dense granule ATP release, luminescence; inhibition, %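 (compounds screened at 7.5 µM in platelet-rich plasma)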; 0.22% of 300,000 active; AID 1663;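 active means mean replicate score, as percent of positive control, at or above 50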
* marks the source's active call; other numbers are inactive results; · = not tested or not shown; ! = a repeat was not active. A selection: hits, their analogues and other compounds. The true share with any hit is near 1.6%.

SMILES | FLuc inhib CS | TRAIL sens C8 | FLuc act counter | PPC-1+TRAIL kill | Platelet DG rel
Cc1ccc(-n2nnc(-c3cnc4ccccc4c3)n2)cc1 | 54* | 36 | 0.5 | 14 | -1
Cc1ccc(-c2csc(NC(=O)c3ccc(-c4ccccc4)cc3)n2)o1 | 14 | 66* | 0.9 | 21 | -15
CC1(C(=O)NS(=O)(=O)c2ccc(Cl)s2)CCN1C(=O)Cc1ccc(-c2ccccc2)cc1 (stereo not drawn) | · | 0 | · | · | ·
Cc1ccc(S(=O)(=O)N[C@H](CNCc2ccccc2)C(C)C)cc1 | · | -10 | · | · | ·
CCCOc1ccc(-c2cn3ccccc3n2)cc1[N+](=O)[O-] | 78* | 62* | 0.2 | 47 | 4
Cc1ccc(-c2nc(-c3cccnc3)no2)cc1 | 66* | 40 | 0.3 | 26 | 5
CC(O)(c1cccnc1)c1nc(-c2cc(F)cc(F)c2)cs1 (stereo not drawn) | · | 1 | · | · | ·
CN(C)c1ccc(-c2cc3ccccc3c(=O)o2)cc1 | · | 57* | · | · | ·
Cc1ccc(-c2cnc(-c3ccncc3)o2)cc1 | 48 | 17 | 0.5 | 9 | 2
Cc1cccc(-c2cnn(-c3ccccc3)c2N)c1 | · | 21 | · | · | 6
COc1ccc(C(=O)Nc2ccccc2C(=O)N2CCCCCC2)cc1 | · | 19 | · | · | -31
O=C1/C(=C\c2ccc(Cl)c(Cl)c2)CN(C(=O)CCN2CCOCC2)C/C1=C/c1ccc(Cl)c(Cl)c1 | · | 93* | · | · | ·
Cc1ccc(C)c(NC(=O)c2cc3ccccc3o2)c1 | · | 22 | · | · | 5
CC(=O)c1cccc(NC(=O)c2cc3ccccn3n2)c1 | 72* | -6 | 0.3 | 40 | -1
O=C(Nc1ccc(F)cc1)C(c1cccc(F)c1)N1CCN(c2cccc(C(F)(F)F)n2)CC1 (stereo not drawn) | · | 20 | · | · | ·
O=C(Nc1cccc(C(F)(F)F)c1)C1Cc2c(-c3ccccc3Oc3ccccc3)ccnc2O1 (stereo not drawn) | · | 21 | · | · | ·
CCS(=O)(=O)n1nc(-c2ccccc2)cc1N | 0 | 8 | 1 | 3 | 19
Cc1cccc(N2CCN(C3C(=O)Nc4ccccc4-n4nnnc43)CC2)c1C (stereo not drawn) | · | 20 | · | · | ·
COc1ccccc1C(=O)NC(=Nc1nc2ccccc2o1)NC(=O)c1ccccc1OC | 4 | 71*! | 1 | 3 | -5
Cc1c(CCCl)c(Cl)n2c(nc3ccccc32)c1C#N | · | 88* | · | · | ·
CCn1c(/N=C/c2c[nH]c3ccccc23)nc2ccccc21 | 57* | -6 | 0.4 | -21 | 10
O=C(COc1ccccc1)Nc1ccc(Cl)cc1Cl | 50* | · | 0.5 | 10 | 1
NC(=O)c1sc2nc(-c3ccccc3)ccc2c1N | · | 4 | · | · | 16
COc1cc(OC)nc(Nc2nc(C(N)Cc3ccc(C(F)(F)F)cc3)cs2)n1 (stereo not drawn) | · | 80* | · | · | ·
Oc1cccc(/C=N/NC(=S)Nc2cccnc2)c1O | 47 | 56* | 0.5 | 27 | 1
SMILES | FLuc inhib CS | TRAIL sens C8 | FLuc act counter | PPC-1+TRAIL kill | Platelet DG rel
O=C1/C(=C\c2ccncc2)CCc2ccccc21 | · | 20 | · | · | 32
O=C(NCCc1ccccc1)C(c1cccs1)N(C(=O)CCl)c1ccc(Cl)cc1 (stereo not drawn) | -1 | 96* | 1 | 9 | 17
CCc1ccccc1C1C(=O)c2ccccc2C1=O | · | 48* | · | · | -10
CC1(C)OC(=O)C2=C(C[C@@H](C3CCCCC3)O[C@@H]2c2ccc(F)cc2)O1 | · | 16 | · | · | ·
Cc1cc(=O)n2[nH]c(=O)c(N=Nc3ccccc3)c2[nH]1 | 2 | -4 | 1 | 7 | 0
Cc1ccc(S(=O)(=O)N2CCOCC2)cc1NC(=O)COC(=O)CNC(=O)c1ccc(Oc2ccccc2)cc1 | 73* | 13 | 0.3 | 18 | -21
CCN(CC)c1ccc(C(=C2C=CC(=[N+](CC)CC)C=C2)c2ccccc2)cc1 | · | 89* | · | · | ·
O=C(CSc1nnc(-c2ccc(Br)cc2)o1)Nc1cccc(C(=O)O)c1 | · | 63* | · | · | -3
COc1ccc(/C=C/c2noc(-c3ccccc3O)n2)cc1 | 54* | 21 | 0.5 | 17 | 6
CCOC(=O)CC1(C)Oc2ccccc2N1S(=O)(=O)c1ccc(C)cc1 (stereo not drawn) | · | -9 | · | · | ·
Cn1ccc2c(-c3ccc4c(c3)OCCO4)cc3c(c21)C1CCC3O1 (stereo not drawn) | · | -1 | · | · | ·
CC(C)c1ccc(NC(=O)Nc2nc(C(N)COCc3ccccc3)cs2)cc1 (stereo not drawn) | · | 77* | · | · | ·
O=C(NC(c1ccccc1)c1ccc2ccccc2n1)C1CCN(Cc2ccc(Cl)c(Cl)c2)CC1 (stereo not drawn) | · | 11 | · | · | ·
O=C(Nc1ccc(N2CCCCC2)cc1)c1ccc(F)cc1F | · | 36 | · | 14 | 32
CSc1ccccc1NC(=O)C1(C)CCN1C(=O)Cc1ccccc1Cl (stereo not drawn) | · | -10 | · | · | ·
CCCc1cc(C(=O)NC2CCCC2)no1 | 6 | -34 | 0.9 | 7 | 85*
O=C(c1[nH]c(C(F)(F)F)nc1-c1ccccc1)N1CCC2(CC1)C(=O)NCN2c1ccccc1 | · | -8 | · | · | ·
N/C(=N\OC(=O)c1ccc(Cl)cc1)c1[nH]ncc1Br | · | 35 | · | -7 | 52*
O=C1c2ccccc2C(=O)C1c1nccc2ccccc12 | 90* | 89* | 0.1 | -3 | 9
CC(C)(C)OC(=O)NCc1ccc(NC(=O)c2nc[nH]c2C(=O)NCCNC(=O)c2[nH]cnc2C(=O)Nc2ccc(CNC(=O)OC(C)(C)C)cc2)cc1 | · | 88* | · | · | ·
O=C1/C(=C/c2cccs2)Cc2ccccc21 | 58* | 0 | 0.4 | -5 | 18
COc1ccc(-n2c(-c3ccc(Br)cc3)c[n+]3c2CCc2ccccc2-3)cc1 | -4 | 40 | 1 | 34 | 6
Cc1cc(F)ccc1-c1cc(C(=O)NCc2ccco2)[nH]n1 | · | -4 | · | · | ·
CC(C)c1ccc(/C=C/C(=O)NC2=NCCS2)cc1 | 67* | · | 0.3 | 39 | 5
CC(=O)N(C)c1ccc(NC(=O)Nc2ccccc2C)cc1 | 54* | 15 | 0.5 | 12 | 14
SMILES | FLuc inhib CS | TRAIL sens C8 | FLuc act counter | PPC-1+TRAIL kill | Platelet DG rel
O=C(/C=C/Nc1ccc(F)c(Cl)c1)c1ccco1 | 41 | 12 | 0.6 | 30 | 5
COc1cc(C(=O)N(C)C2CCCCC2)cc(OC)c1OC | · | 12 | · | · | ·
CCCCCCC[N+](CC)(CC)CCCCc1ccc(Cl)cc1 | · | 57* | · | · | ·
O=C(OCC(=O)c1cccs1)c1ccccc1 | 50* | 0 | 0.5 | 8 | 4
CC(=O)C1CCC2C3C=CC4=CC(=O)CCC4(C)C3CCC12C (stereo not drawn) | · | 11 | · | · | ·
Cc1cc(Cl)n2ncc(-c3ccccc3)c2n1 | · | 91* | · | 22 | -3
CCCCNS(=O)(=O)c1cccc(NC(=O)[C@@H]2O[C@H](CO)[C@@H](O)[C@H]2O)c1 | · | -2 | · | · | ·
CCN(CC)S(=O)(=O)c1cccc(NC(=O)Nc2cccc(C(F)(F)F)c2)c1 | 5 | 65* | 1 | 6 | 3
Nc1cccc(-c2nc3ccc(C(=O)c4ccccc4)cc3[nH]2)c1 | · | 63* | · | · | 14
CC(C)C[C@H]1CNC(=O)C(=O)N1CC1CCN(CCc2ccccc2)CC1 | · | 8 | · | · | ·
Cc1nc2ccc(NC(=O)Cc3ccccc3F)cc2s1 | 54* | 26 | 0.5 | 34 | 10
COc1cc(/C=N/N2C(=O)c3ccccc3C2=O)ccc1O | 57* | 1 | 0.4 | 8 | -4
